Test results from ChEMBL document CHEMBL1140164, “Isosorbide-2-carbamate esters: potent and selective butyrylcholinesterase inhibitors” (J Med Chem, 2008).
Active and inactive are the calls of the source. The rule behind the calls is not given here.

Columns and labels:
Cholinesterase [1] = target: T1, Cholinesterase (Homo sapiens, UniProt P06276); test: Inhibition of human plasma BuchE by Ellman's method; assay type: cell-free
[2] = target: Acetylcholinesterase (Electrophorus electricus) (UniProt O42275); test: Inhibition of electric eel AchE at 100 uM by Ellman's method
Chain of Acetylcholinesterase (Electrophorus electricus) (O42275 24-633 limits assumed): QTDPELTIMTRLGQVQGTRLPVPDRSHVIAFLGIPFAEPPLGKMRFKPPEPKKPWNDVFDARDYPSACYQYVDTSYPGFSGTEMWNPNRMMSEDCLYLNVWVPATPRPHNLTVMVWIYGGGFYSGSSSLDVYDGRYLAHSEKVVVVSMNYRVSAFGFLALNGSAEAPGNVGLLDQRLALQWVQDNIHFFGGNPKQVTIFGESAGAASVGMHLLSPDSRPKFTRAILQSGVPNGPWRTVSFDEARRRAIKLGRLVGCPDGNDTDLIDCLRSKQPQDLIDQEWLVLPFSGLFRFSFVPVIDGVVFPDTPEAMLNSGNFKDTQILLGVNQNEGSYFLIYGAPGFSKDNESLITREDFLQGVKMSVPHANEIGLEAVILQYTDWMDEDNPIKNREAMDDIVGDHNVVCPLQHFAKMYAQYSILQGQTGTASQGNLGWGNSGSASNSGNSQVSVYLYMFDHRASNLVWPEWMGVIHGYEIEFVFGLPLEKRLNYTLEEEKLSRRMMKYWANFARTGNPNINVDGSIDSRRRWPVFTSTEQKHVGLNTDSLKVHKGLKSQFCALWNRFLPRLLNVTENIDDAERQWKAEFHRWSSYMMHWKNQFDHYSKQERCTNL
Method in brief: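 Ellman assay with electric eel AChE and ATCI as substrate, phosphate buffer pH 8.0, DTNB (0.5 mM solution). Enzyme and inhibitor incubated 30 min before substrate addition; absorbance read at 405 nm over 5 min. […] Triplicate.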

Cholinesterase [3] = target: T1, Cholinesterase; test: Inhibition of human plasma BuchE at 100 uM by Ellman's method; assay type: cell-free
Method in brief: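 Ellman assay using human plasma (or purified plasma BuChE) in phosphate buffer pH 8.0 with DTNB (0.5 mM solution); 30 min enzyme–inhibitor preincubation, then BTCI (0.5 mM solution) added and rate read at 405 nm over 5 min. Percent inhibition determined at 100 µM inhibitor; triplicate.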

Acetylcholinesterase [4] = target: Acetylcholinesterase (Electrophorus electricus, UniProt O42275); test: Inhibition of electric eel AchE by Ellman's method
Chain of Acetylcholinesterase (Electrophorus electricus, UniProt O42275) (O42275 whole entry): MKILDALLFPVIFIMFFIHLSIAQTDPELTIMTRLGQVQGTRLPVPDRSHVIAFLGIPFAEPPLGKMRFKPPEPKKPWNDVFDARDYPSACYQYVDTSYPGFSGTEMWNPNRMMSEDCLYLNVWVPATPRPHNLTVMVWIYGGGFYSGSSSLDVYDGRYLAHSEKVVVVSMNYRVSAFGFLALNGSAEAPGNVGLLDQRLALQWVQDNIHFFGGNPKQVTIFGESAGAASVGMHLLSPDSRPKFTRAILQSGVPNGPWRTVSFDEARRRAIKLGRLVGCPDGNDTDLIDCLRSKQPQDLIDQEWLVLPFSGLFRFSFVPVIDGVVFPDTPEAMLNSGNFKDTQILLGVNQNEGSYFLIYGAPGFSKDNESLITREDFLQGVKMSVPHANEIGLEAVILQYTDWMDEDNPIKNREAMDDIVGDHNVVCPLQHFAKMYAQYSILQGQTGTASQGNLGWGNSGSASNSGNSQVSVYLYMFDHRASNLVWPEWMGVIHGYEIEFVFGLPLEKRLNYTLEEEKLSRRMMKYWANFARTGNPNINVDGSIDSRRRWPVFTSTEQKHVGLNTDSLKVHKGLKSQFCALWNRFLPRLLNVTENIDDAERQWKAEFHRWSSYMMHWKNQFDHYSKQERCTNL

[5] = Selectivity ratio of IC50 for electric eel AchE to IC50 for human plasma BuchE
Cholinesterase [6] = target: T1, Cholinesterase; test: Inhibition of human plasma BuchE in presence of edrophonium by carbamylation assay; assay type: cell-free
Method in brief: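 Carbamylation time course with purified human plasma BuChE (1.2 × 10^-3 mg/mL) and inhibitor at 1 mM in the presence of 5 mM edrophonium; activity sampled over 60 min preincubation, measured with DTNB 0.3 mM and substrate at 412 nm for 5 min.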

Plasma = test: Stability in 50% human plasma assessed as drug hydrolysis at 10 to 100 uM by HPLC; assay type: ADME, cell-free
Method in brief: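 Pooled citrated human venous plasma diluted with pH 7.4 phosphate buffer to 50%, showing normal adult BuChE activity. Compound added in acetonitrile and incubated at 37 °C. Aliquots taken at intervals, quenched in 2% ZnSO4·7H2O in MeCN-H2O (1:1) plus acetonitrile, vortexed and centrifuged. Supernatant analysed by reversed-phase HPLC with a gradient of pH 2.5 phosphate buffer:acetonitrile, 50:50 to 20:80 over 20 min.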

Homo sapiens = species on record: Homo sapiens; test: Selectivity ratio of IC50 for human erythrocyte AchE to IC50 for human plasma BuchE
Cholinesterase [7] = target: T1, Cholinesterase; test: Inhibition of human plasma BuchE using variable substrate levels by carbamylation assay; assay type: cell-free
Method in brief: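 Time-course carbamylation with purified human plasma BuChE (1.2 × 10^-3 mg/mL), fixed inhibitor concentration, substrate varied 0.5-10 mM; preincubation sampled at 0-60 min intervals, then DTNB 0.3 mM plus substrate added and read at 412 nm for 5 min. Data plotted as ln E/E_T versus time.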

Acetylcholinesterase [8] = target: Acetylcholinesterase (Homo sapiens, UniProt P22303); test: Inhibition of human erythrocyte AchE by Ellman's method
Chain of Acetylcholinesterase (Homo sapiens, UniProt P22303) (P22303 whole entry): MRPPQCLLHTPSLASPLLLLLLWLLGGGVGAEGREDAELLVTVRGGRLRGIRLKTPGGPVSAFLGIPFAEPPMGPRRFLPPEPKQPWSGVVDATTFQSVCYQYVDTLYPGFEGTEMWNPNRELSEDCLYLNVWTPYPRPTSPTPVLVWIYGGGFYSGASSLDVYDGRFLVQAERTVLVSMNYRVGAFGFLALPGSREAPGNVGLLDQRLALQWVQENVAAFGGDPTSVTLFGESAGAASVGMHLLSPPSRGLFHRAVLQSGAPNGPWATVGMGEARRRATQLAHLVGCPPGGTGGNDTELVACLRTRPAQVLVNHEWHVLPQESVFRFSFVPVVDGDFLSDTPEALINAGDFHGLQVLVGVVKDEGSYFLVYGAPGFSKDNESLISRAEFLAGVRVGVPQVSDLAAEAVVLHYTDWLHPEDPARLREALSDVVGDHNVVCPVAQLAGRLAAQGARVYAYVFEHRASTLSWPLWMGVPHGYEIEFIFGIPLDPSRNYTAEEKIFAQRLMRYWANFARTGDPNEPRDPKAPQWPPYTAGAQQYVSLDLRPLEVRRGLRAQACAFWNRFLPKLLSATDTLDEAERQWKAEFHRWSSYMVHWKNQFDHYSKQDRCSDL

Cholinesterase [9] = target: T1, Cholinesterase; test: Inhibition of human plasma BuchE after 60 mins by carbamylation assay; assay type: cell-free
Method in brief: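 Purified human plasma BuChE (1.2 × 10^-3 mg/mL) preincubated with inhibitor in buffer in a cuvette for up to 60 min, readings at 0, 5, 10, 20, 30, 40, 50, 60 min; DTNB 0.3 mM and substrate then added, reaction followed at 412 nm for 5 min.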

T1 sequence (P06276 whole entry): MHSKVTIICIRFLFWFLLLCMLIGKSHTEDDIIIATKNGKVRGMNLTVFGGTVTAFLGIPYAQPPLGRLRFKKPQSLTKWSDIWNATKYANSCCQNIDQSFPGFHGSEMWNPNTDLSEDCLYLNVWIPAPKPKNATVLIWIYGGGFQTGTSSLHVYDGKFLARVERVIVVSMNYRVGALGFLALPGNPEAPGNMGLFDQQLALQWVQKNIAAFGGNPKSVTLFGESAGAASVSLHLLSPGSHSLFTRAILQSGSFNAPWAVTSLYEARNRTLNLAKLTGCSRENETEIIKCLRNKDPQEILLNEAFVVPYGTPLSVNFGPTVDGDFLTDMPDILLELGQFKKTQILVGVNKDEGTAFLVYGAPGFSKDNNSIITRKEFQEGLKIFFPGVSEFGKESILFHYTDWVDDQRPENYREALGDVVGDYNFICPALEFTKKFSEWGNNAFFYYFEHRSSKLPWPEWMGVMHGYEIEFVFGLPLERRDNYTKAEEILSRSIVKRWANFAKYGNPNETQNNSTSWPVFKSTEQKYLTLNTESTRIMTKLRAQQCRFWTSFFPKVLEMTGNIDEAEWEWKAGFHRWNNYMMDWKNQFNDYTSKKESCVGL

| Structure (SMILES) | IC50 (Cholinesterase [1]) [µM] | inhibition [2] [%] | inhibition (Cholinesterase [3]) [%] | IC50 (Acetylcholinesterase [4]) [µM] | Ratio IC50 [5] | also measured |
| --- | --- | --- | --- | --- | --- | --- |
| O=C(/C=C/c1ccc(O)cc1)O[C@@H]1CO[C@H]2[C@@H]1OC[C@@H]2OC(=O)NCc1ccccc1 | 0.073 | 81 | 100 | 60.4 | 821 | – |
| O=C(Nc1cccc(C(F)(F)F)c1)O[C@H]1CO[C@H]2[C@@H]1OC[C@H]2O[N+](=O)[O-] | – | 12 | 10 | – | – | – |
| CCCCCCc1ccc(C(=O)O[C@@H]2CO[C@H]3[C@@H]2OC[C@@H]3OC(=O)NCc2ccccc2)cc1 | 2.8 | – | – | – | – | – |
| O=C(NCc1ccccc1)O[C@H]1CO[C@H]2[C@@H]1OC[C@H]2OC(=O)c1cccnc1 | 0.057 | 33 | 99 | – | 1750 | – |
| CNC(=O)O[C@H]1CO[C@H]2[C@@H]1OC[C@H]2OC(=O)c1ccccc1 | 0.669 | 54 | 93 | – | 150 | – |
| O=C(/C=C/c1ccccc1)O[C@@H]1CO[C@H]2[C@@H]1OC[C@@H]2OC(=O)NCc1ccccc1 | 0.137 | 82 | 96 | 55.9 | 729 | – |
| CCNC(=O)O[C@H]1CO[C@H]2[C@@H]1OC[C@H]2O[N+](=O)[O-] | 3.9 | 1 | 73 | – | – | – |
| CCC(=O)O[C@@H]1CO[C@H]2[C@@H]1OC[C@@H]2OC(=O)NCc1ccccc1 | 0.98 | 5 | 97 | – | > 100 | – |
| O=C(NCc1ccccc1)O[C@H]1CO[C@H]2[C@@H]1OC[C@H]2OC(=O)c1ccc(-c2ccccc2)cc1 | 0.012 | 89 | 99 | 51.6 | 4190 | – |
| CCCCC(=O)O[C@@H]1CO[C@H]2[C@@H]1OC[C@@H]2OC(=O)NCc1ccccc1 | 0.7 | 4 | 95 | – | > 142 | – |
| O=C(Nc1ccccc1Cl)O[C@H]1CO[C@H]2[C@@H]1OC[C@H]2O[N+](=O)[O-] | – | 24 | 11 | – | – | – |
| O=C(NCc1ccccc1)O[C@H]1CO[C@H]2[C@@H]1OC[C@H]2OC(=O)c1ccc2ccccc2c1 | 0.032 | 80 | 100 | 43.4 | 1370 | – |
| CC(C)NP(=O)(NC(C)C)OP(=O)(NC(C)C)NC(C)C [TETRAISOPROPYL PYROPHOSPHORAMIDE] | – | – | – | 2.5 | – | – |
| CNC(=O)O[C@H]1CO[C@H]2[C@@H]1OC[C@H]2O[N+](=O)[O-] | 5.1 | 67 | 82 | 17.2 | – | – |
| O=C(NCc1ccccc1)O[C@H]1CO[C@H]2[C@@H]1OC[C@H]2OC(=O)c1ccccc1 | 0.0043 | 21 | 99 | 273 | 63300 | Activity (Cholinesterase [6]): inactive; Stability (Plasma): Stable; Ratio IC50 (Homo sapiens): 51000; Activity (Cholinesterase [7]): Dose-dependent effect; IC50 (Acetylcholinesterase [8]): 221 µM |
| O=C(Nc1cccc(Cl)c1)O[C@H]1CO[C@H]2[C@@H]1OC[C@H]2O[N+](=O)[O-] | – | 24 | 11 | – | – | – |
| O=C(NCc1ccccc1)O[C@H]1CO[C@H]2[C@@H]1OC[C@H]2O | 3.7 | 15 | 95 | – | > 27 | – |

| Structure (SMILES) | IC50 (Cholinesterase [1]) [µM] | inhibition [2] [%] | inhibition (Cholinesterase [3]) [%] | IC50 (Acetylcholinesterase [4]) [µM] | Ratio IC50 [5] | also measured |
| --- | --- | --- | --- | --- | --- | --- |
| CC(=O)O[C@@H]1CO[C@H]2[C@@H]1OC[C@@H]2OC(=O)NCc1ccccc1 | 4.1 | 12 | 97 | – | > 25 | – |
| O=C(Nc1ccc(Cl)c(Cl)c1)O[C@H]1CO[C@H]2[C@@H]1OC[C@H]2OC(=O)c1ccccc1 | – | 70 | 38 | – | – | – |
| O=C(NCc1ccccc1)O[C@H]1CO[C@H]2[C@@H]1OC[C@H]2OC(=O)OS(=O)(=O)C(F)(F)F | 0.359 | – | – | – | – | – |
| O=C(NCc1ccccc1)O[C@H]1CO[C@H]2[C@@H]1OC[C@H]2OC(=O)c1ccncc1 | 0.088 | 24 | 97 | – | – | – |
| CCC(C)NC(=O)O[C@H]1CO[C@H]2[C@@H]1OC[C@H]2OC(=O)c1ccccc1 (some centres not stated) | 0.072 | 31 | 99 | – | 1390 | – |
| O=C(NC1CCCCC1)O[C@H]1CO[C@H]2[C@@H]1OC[C@H]2O[N+](=O)[O-] | 2.5 | 30 | 99 | – | > 40 | – |
| O=C(NCc1ccccc1)O[C@H]1CO[C@H]2[C@@H]1OC[C@H]2OC(=O)C1CCCC1 | 0.006 | 88 | 99 | 56.3 | 9380 | – |
| O=C(NCc1ccccc1)O[C@H]1CO[C@H]2[C@@H]1OC[C@H]2OC(=O)c1cccc2ccccc12 | 0.028 | 86 | 99 | 37.6 | 1340 | – |
| CS(=O)(=O)OC(=O)O[C@@H]1CO[C@H]2[C@@H]1OC[C@@H]2OC(=O)NCc1ccccc1 | – | 3 | 9.8 | – | – | – |
| O=C(NCc1ccccc1)O[C@H]1CO[C@H]2[C@@H]1OC[C@H]2OC(=O)C1CC1 | 0.334 | 55 | 97 | – | 300 | – |
| O=C(NCc1ccccc1)O[C@H]1CO[C@H]2[C@@H]1OC[C@H]2O[N+](=O)[O-] | 0.051 | 35 | 96 | – | > 2000 | IC50 (Cholinesterase [9]): 0.0036 µM |
| CCCCNC(=O)O[C@H]1CO[C@H]2[C@@H]1OC[C@H]2O[N+](=O)[O-] | 0.894 | 32 | 92 | 1440 | 1610 | – |
| CCCNC(=O)O[C@H]1CO[C@H]2[C@@H]1OC[C@H]2O[N+](=O)[O-] | 0.639 | 1 | 93 | 1520 | 2380 | – |
| C=CC[N+](C)(C)c1ccc(CCC(=O)CCc2ccc([N+](C)(C)CC=C)cc2)cc1 | – | – | – | 0.063 | – | – |
| Cc1ccc(S(=O)(=O)C(=O)O[C@@H]2CO[C@H]3[C@@H]2OC[C@@H]3OC(=O)NCc2ccccc2)cc1 | – | 66 | 25 | – | – | – |
| O=C(Nc1ccccc1)O[C@H]1CO[C@H]2[C@@H]1OC[C@H]2O[N+](=O)[O-] | – | 23 | 37 | – | – | – |
| O=C(Nc1ccc(Cl)c(Cl)c1)O[C@H]1CO[C@H]2[C@@H]1OC[C@H]2O[N+](=O)[O-] | – | 78 | 28 | 9.9 | – | – |
